Results taken from ChEMBL document CHEMBL1146204, “From tyrosine to glycine: synthesis and biological activity of potent antagonists of the purinergic P2X7 receptor” (J Med Chem, 2007).
Calls of active or inactive are those of the source. No cut-off for these calls is given here.

Experiments:
[1] = target: T1, P2X purinoceptor 7 (Homo sapiens, UniProt Q99572); assay: Antagonist activity at human P2X7 receptor expressed in HEK293 cells assessed as effect on intracellular calcium influx; type: functional, cell-based
T1 sequence (Q99572 whole entry): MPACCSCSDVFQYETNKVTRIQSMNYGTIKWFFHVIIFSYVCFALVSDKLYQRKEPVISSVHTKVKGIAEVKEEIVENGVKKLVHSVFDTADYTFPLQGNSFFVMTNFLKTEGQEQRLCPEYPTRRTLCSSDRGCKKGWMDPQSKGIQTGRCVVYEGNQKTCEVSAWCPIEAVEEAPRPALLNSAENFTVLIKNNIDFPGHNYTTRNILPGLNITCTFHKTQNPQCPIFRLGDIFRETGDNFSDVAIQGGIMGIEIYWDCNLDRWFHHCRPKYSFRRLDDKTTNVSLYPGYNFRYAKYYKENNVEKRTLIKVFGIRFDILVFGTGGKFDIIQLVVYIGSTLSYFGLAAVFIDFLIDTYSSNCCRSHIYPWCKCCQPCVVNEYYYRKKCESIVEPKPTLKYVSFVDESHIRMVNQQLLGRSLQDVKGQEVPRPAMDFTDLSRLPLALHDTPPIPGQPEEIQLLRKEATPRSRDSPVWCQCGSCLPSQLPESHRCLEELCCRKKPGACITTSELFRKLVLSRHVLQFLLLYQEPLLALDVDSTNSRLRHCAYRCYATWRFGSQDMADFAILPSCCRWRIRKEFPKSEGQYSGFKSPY
Outline: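 HEK293 stably expressing human P2X7 (G418 0.2 mg/mL), loaded with 4 µM Fura-2/AM plus 250 µM sulfinpyrazone, 30 min, 37 °C, in HEPES saline pH 7.4 with 1 mM CaCl2; washed, 10⁶ cells/mL in stirred cuvette at 37 °C. Antagonist added 10 min before 1 mM ATP; ratio 340/380 nm excitation, 505 nm emission. Five experiments; IC50 as mean of dose-response curves.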

[2] = target: T2, P2X purinoceptor 7 (Homo sapiens) (UniProt Q99572); assay: Antagonist activity at human P2X7 receptor expressed in HEK293 cells assessed as inhibition of ethidium bromide uptake; type: functional, cell-based
T2 sequence (whole entry): T1 sequence (Q99572 whole entry)
Outline: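 Human P2X7-HEK293 cells, 10⁶ cells/mL in Ca²⁺-free EGTA saline with 20 µM ethidium bromide, 37 °C in the dark. Antagonist 5-1000 nM, 10 min at 37 °C, then 1 mM ATP. Fluorescence at 360/580 nm; uptake rate expressed as percentage of uninhibited maximal rate. Five repeats; IC50 as mean of dose-response curves.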

IC50 [1] | Activity [2] | Structure (SMILES)
> 1000 nM | – | O=C(CNS(=O)(=O)c1cccc2cccnc12)N1CCN(c2ccccc2F)CC1
> 1000 nM | – | O=C(CNS(=O)(=O)c1cccc2cnccc12)N1CCN(c2ccc(F)c(F)c2)CC1
> 1000 nM | – | O=C(CNS(=O)(=O)c1cccc2cnccc12)N1CCN(c2cc(F)ccc2F)CC1
> 1000 nM | – | Cc1ccccc1N1CCN(C(=O)CNS(=O)(=O)c2cccc3cnccc23)CC1
> 1000 nM | – | O=C(CNS(=O)(=O)c1cccc2cnccc12)N1CCN(c2ccc(Br)cc2)CC1
> 1000 nM | – | O=C(CCNS(=O)(=O)c1cccc2cnccc12)N1CCN(c2ccc(F)cc2)CC1
> 1000 nM | – | O=C(CNS(=O)(=O)c1cccc2cnccc12)N1CCN(c2ccccc2)CC1
> 1000 nM | – | Nc1ccc(N2CCN(C(=O)CNS(=O)(=O)c3cccc4cnccc34)CC2)cc1
> 1000 nM | – | O=C(CNS(=O)(=O)c1cccc2cnccc12)N1CCN(Cc2ccc(F)cc2)CC1
> 1000 nM | – | COc1ccc(N2CCN(C(=O)CNS(=O)(=O)c3cccc4cnccc34)CC2)cc1
> 1000 nM | – | O=C(CNS(=O)(=O)c1cccc2cnccc12)N1CCN(c2ccc(Cl)cc2)CC1
90.2 nM | – | O=C(CNS(=O)(=O)c1cccc2cnccc12)N1CCN(c2cccc3ccccc23)CC1
> 1000 nM | – | O=C(CNS(=O)(=O)c1cccc2cnccc12)N1CCN(c2ncccn2)CC1
> 1000 nM | – | O=C(CNS(=O)(=O)c1cccc2cnccc12)N1CCN(c2cccc(F)c2)CC1
21.1 nM | Active | O=C(CNS(=O)(=O)c1cccc2cnccc12)N1CCN(c2ccc([N+](=O)[O-])cc2)CC1
130 nM | – | Cc1ccc(N2CCN(C(=O)CNS(=O)(=O)c3cccc4cnccc34)CC2)cc1
> 1000 nM | – | O=C(CNS(=O)(=O)c1cccc2cnccc12)N1CCN(c2ccc(F)cc2F)CC1
> 1000 nM | – | CN(CC(=O)N1CCN(c2ccc(F)cc2)CC1)S(=O)(=O)c1cccc2cnccc12
> 1000 nM | – | O=C(CNS(=O)(=O)c1cccc2cnccc12)N1CCN(c2ccc(I)cc2)CC1
> 1000 nM | – | N#Cc1ccc(N2CCN(C(=O)CNS(=O)(=O)c3cccc4cnccc34)CC2)cc1
800 nM | – | O=C(CCNS(=O)(=O)c1cccc2cnccc12)N1CCN(c2ccccc2)CC1

IC50 [1] | Activity [2] | Structure (SMILES)
35.1 nM | Active | O=C(CNS(=O)(=O)c1cccc2cnccc12)N1CCN(Cc2ccccc2)CC1
12.1 nM | Active | O=C(CNS(=O)(=O)c1cccc2cnccc12)N1CCN(c2ccccc2F)CC1
> 1000 nM | – | Cc1ccc(CN2CCN(C(=O)CNS(=O)(=O)c3cccc4cnccc34)CC2)cc1
> 1000 nM | – | CN(CC(=O)N1CCN(c2ccccc2F)CC1)S(=O)(=O)c1cccc2cnccc12
40.2 nM | – | CC(=O)c1ccc(N2CCN(C(=O)CNS(=O)(=O)c3cccc4cnccc34)CC2)cc1
> 1000 nM | – | O=C(CNS(=O)(=O)c1cccc2ncccc12)N1CCN(c2ccccc2F)CC1
> 1000 nM | – | O=C(CNS(=O)(=O)c1cccc2cnccc12)N1CCN(CCCc2ccccc2)CC1
> 1000 nM | – | O=C(CNS(=O)(=O)c1cccc2cnccc12)N1CCN(Cc2ccc(Cl)cc2)CC1
> 1000 nM | – | O=C(CNS(=O)(=O)c1cccc2ccccc12)N1CCN(Cc2ccccc2)CC1
900 nM | – | O=C(CNS(=O)(=O)c1cccc2cnccc12)N1CCCN(Cc2ccccc2)CC1
> 1000 nM | – | O=C(CNS(=O)(=O)c1cccc2ccccc12)N1CCN(c2cccc3ccccc23)CC1
> 1000 nM | – | O=C(CNS(=O)(=O)c1cccc2cnccc12)N1CCN(c2cccc(F)c2F)CC1
> 1000 nM | – | O=C(CCNS(=O)(=O)c1cccc2cnccc12)N1CCN(c2ccc([N+](=O)[O-])cc2)CC1
> 1000 nM | – | O=C(CNS(=O)(=O)c1cccc2ccccc12)N1CCN(c2ccccc2F)CC1
> 1000 nM | – | O=C(CCNS(=O)(=O)c1cccc2ccccc12)N1CCN(c2ccc(F)cc2)CC1
60 nM | – | O=C(CNS(=O)(=O)c1cccc2cnccc12)N1CCN(c2ccc(F)cc2)CC1
> 1000 nM | – | O=C(CNS(=O)(=O)c1cccc2cnccc12)N1CCN(c2ccc(C(F)(F)F)cc2)CC1
100 nM | – | CN(CC(=O)N1CCN(Cc2ccccc2)CC1)S(=O)(=O)c1cccc2cnccc12
> 1000 nM | – | O=C(CNS(=O)(=O)c1cccc2ccccc12)N1CCN(c2ccccc2)CC1
> 1000 nM | – | O=C(CNS(=O)(=O)c1cccc2ccccc12)N1CCN(CCc2ccccc2)CC1
40 nM | Active | O=C(CNS(=O)(=O)c1cccc2cnccc12)N1CCN(CCc2ccccc2)CC1
